Assay results from different studies.
Lines come from different studies, so protocols differ.
Target: Ribosomal protein S6 kinase beta-1 (RPS6KB1, Homo sapiens, UniProt P23443)
Read-out: enzyme activity
Mode: inhibitor

Compound | method | concentration | remaining activity
CC(C)(O)[C@H]1CC[C@H](Nc2ccc3ncc(-c4cccc(C(F)(F)F)c4)n3n2)CC1 |  | 1 µM | 96.8%
CCN(CC)CCNC(=O)c1c(C)[nH]c(/C=C2\C(=O)Nc3ccc(F)cc32)c1C |  | 1 µM | 31%
Cn1c(=O)n(-c2ccc(C(C)(C)C#N)cc2)c2c3cc(-c4cnc5ccccc5c4)ccc3ncc21 |  | 10 µM | 109%
Cc1[nH]c(/C=C2\C(=O)Nc3ccc(F)cc32)c(C)c1C(=O)N[C@H]1CCN(C(=O)N(C)C)C1 |  | 1 µM | 52%
CC(C)(C)c1nc2c(s1)c1nc(N)ncc1c1ccc(NS(=O)(=O)c3c(F)cccc3F)c(F)c12 | radiometric | 1 µM | 87%
O=S(=O)(Nc1cc(Sc2ncn[nH]2)c(O)c2ccccc12)c1ccc(-c2ccccc2)cc1 |  | 1 µM | ≥ 75%
CCN(CC)c1ccc(C2=NNC(=O)CC2C)cc1[N+](=O)[O-] (stereo not drawn) |  | 10 µM | 109%
Cc1ccc(C(=O)Nc2ccc(CN3CCN(C)CC3)c(C(F)(F)F)c2)cc1C#Cc1cnc2cccnn12 |  | 23.5 nM | 68%
Cc1ccc(Nc2nccc(N(C)c3ccc4c(C)n(C)nc4c3)n2)cc1S(N)(=O)=O |  | 0.5 µM | 96%
COc1cc(Nc2cnc(C#N)c(O[C@H](C)CN(C)C)n2)ncc1-c1cnn(C)c1 | radiometric | 1 µM | 55%
Nc1nc(NC2CCCCC2)sc1C(=O)c1ccccc1 |  | 10 µM | 78%
Cc1sc(C(=O)NC2COC2)cc1-n1cc(NC(=O)Nc2c(F)cccc2Cl)cn1 |  | 10 µM | 92.1%
